Data set [1] is described as follows: Cytotoxicity against human NCI60 cells. The data set is classed as functional. The settings on record: for TGI: read-out: pTGI (converted).
The subject of data set [2] is L1210. In words: Cytotoxicity against mouse L1210 cells at 63 ug/disk by Valeriote soft agar disk diffusion method. The data set is classed as functional. A digest of the protocol: (§1)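 Corbett–Valeriote soft agar disk diffusion assay. Sample is loaded onto a disk at the stated µg/disk and placed on soft agar cultures of the cells. The read-out is the size of the zone of inhibition around the disk. Zones for the solid tumour line (Colon38) are compared with those for leukaemia cells (L1210) or normal CFU-GM cells to judge differential cytotoxicity.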

Data set [3] is described as follows: Cytotoxicity against human CFU-GM cells at 63 ug/disk by Valeriote soft agar disk diffusion method. Type of data set: cell-based. In outline: as §1
(Agar diffusion results depend on both activity and mobility in agar.)

The subject of data set [4] is MC-38. In words: Cytotoxicity against […] cells at 63 ug/disk by Valeriote soft agar disk diffusion method. The data set is classed as functional. A digest of the protocol: as §1
Data set [5] can be described thus: Cytotoxicity against human H125 cells at 1.5 ug/mL by Valeriote soft agar disk diffusion method. Type of data set: functional. A digest of the protocol: (§2)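 Corbett–Valeriote soft agar disk diffusion assay, with doses given per disk. Zones of inhibition around sample disks were compared between solid tumor cells (Colon38, ColonH116, LungH125) and either leukemia cells (L1210 or CEM) or normal CFU-GM cells. Zone sizes were used to score differential (solid tumor-selective) cytotoxicity.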

The subject of data set [6] is MC-38. The experiment in a line: Cytotoxicity against […] cells at 1.5 ug/mL by Valeriote soft agar disk diffusion method. The data set is classed as functional. In outline:
as §2

Data set [7] in a line: Cytotoxicity against human H116 cells at 1.5 ug/mL by Valeriote soft agar disk diffusion method.
Data set [8] relates to CCRF-CEM. In words: Cytotoxicity against human CEM cells at 1.5 ug/mL by Valeriote soft agar disk diffusion method.
Data set [9] deals with L1210. In words: Cytotoxicity against mouse L1210 cells at 1.5 ug/mL by Valeriote soft agar disk diffusion method.
The nature of data set [10]: Cytotoxicity against human H125 cells at 1.5 ug/mL by Valeriote soft agar disk diffusion method.
In data set [11] the test system is L1210. The experiment in a line: Cytotoxicity against mouse L1210 cells at 1.5 ug/mL by Valeriote soft agar disk diffusion method. The data set is classed as functional. A digest of the protocol:
as §2

Data set [12] is described as follows: Cytotoxicity against human H116 cells at 1.5 ug/mL by Valeriote soft agar disk diffusion method. Type of data set: functional. In outline: as §2
The test system of data set [13] is MC-38. The experiment in a line: Cytotoxicity against […] cells at 1.5 ug/mL by Valeriote soft agar disk diffusion method.
The subject of data set [14] is CCRF-CEM. In words: Cytotoxicity against human CEM cells at 1.5 ug/mL by Valeriote soft agar disk diffusion method. The data set is classed as functional. A digest of the protocol:
as §2

The subject of data set [15] is MC-38. In words: Cytotoxicity against […] cells at 1.8 ug/mL by Valeriote soft agar disk diffusion method. Type of data set: functional. A digest of the protocol:
as §2

Data set [16] deals with MC-38. In words: Cytotoxicity against […] cells at 113 ug/disk by Valeriote soft agar disk diffusion method. Type of data set: functional. A digest of the protocol:
as §1

Data set [17] deals with L1210. In words: Cytotoxicity against mouse L1210 cells at 113 ug/disk by Valeriote soft agar disk diffusion method. Type of data set: functional. In outline:
as §1

Data set [18] in a line: Cytotoxicity against human CFU-GM cells at 113 ug/disk by Valeriote soft agar disk diffusion method. Type of data set: cell-based. In outline:
as §1

The structures appear in SMILES notation.

In general, GI50 refers to the concentration that inhibits growth by half. As a reminder, the LC50 is the concentration that kills 50% of the test population. With `CC1=CC(=O)[C@H]2C(C)(C)[C@@H](Cl)[C@H](Cl)C[C@]2(C)[C@H]1C[C@H](O)[C@H]1CC(=O)NC1=O` [HATERUMAIMIDE D], in [1], the GI50 was 977 nM, the LC50 was 44700 nM and the TGI is 12300 nM.

For `C=C1[C@@H](O)C[C@H]2C(C)(C)[C@@H](O)[C@H](Cl)C[C@]2(C)[C@H]1C[C@H](O)[C@H]1CC(=O)NC1=O`, the Activity in the data set on L1210 [2] was 500 Zone units; in data set [3], 100 Zone units; in the data set on MC-38 [4] it was 400 Zone units.

Regarding `C=C1[C@@H](O)C[C@H]2C(C)(C)C[C@H](Cl)C[C@]2(C)[C@H]1C[C@H](O)[C@H]1CC(=O)NC1=O` [CHLOROLISSOCLIMIDE], the Activity (in [5]; with MC-38 [6]; in data set [7]; in the data set on CCRF-CEM [8]; in the data set on L1210 [9]; in data set [10]) was 550 Zone units in each case. Further, the Activity (in the data set on L1210 [11]; in data set [12]; in the data set with MC-38 [13]; in the data set with CCRF-CEM [14]) was 550 Zone units each time. The same compound showed a GI50 in data set [1] of 5.75 nM. The compound also gave an LC50 in data set [1] of 16600 nM. For the same compound, the TGI in data set [1] is 129 nM.

As to `C=C1[C@@H](O)C[C@H]2C(C)(C)[C@@H](Cl)[C@H](Cl)C[C@]2(C)[C@H]1C[C@H](O)[C@H]1CC(=O)NC1=O` [DICHLOROLISSOCLIMIDE], the Activity (in data set [5]; in the data set on MC-38 [6]; in data set [7]; with CCRF-CEM [8]; with L1210 [9]; in data set [10]) was 550 Zone units each time. For the same compound, the Activity (in the data set on L1210 [11]; in data set [12]; with CCRF-CEM [14]; with MC-38 [15]) was 550 Zone units throughout. Further, in data set [1], growth was halved (GI50) at 5.5 nM. For the same compound, in [1], the LC50 was 20000 nM. In addition, in data set [1], the TGI was 123 nM.

Regarding `C=C1CC(=O)[C@H]2C(C)(C)[C@@H](Cl)[C@H](Cl)C[C@]2(C)[C@H]1C[C@H](O)[C@H]1CC(=O)NC1=O`, the Activity was 650 Zone units with MC-38 [16], 250 Zone units with L1210 [17] and 350 Zone units in [18].

These data come from ChEMBL document CHEMBL1148211, “Cytotoxic lissoclimide-type diterpenes from the molluscs Pleurobranchusalbiguttatus and Pleurobranchus forskalii” (J Nat Prod, 2004).
